Experimental data from different studies.
Compare with care: the assays were run in different laboratories.

SMILES | system | setting | Tmax
Cc1[nH]c(C)c(S(=O)(=O)Nc2ccc(C(F)(F)F)c(Cl)c2)c1C(=O)N1CCC(F)(F)C1 | male CD-1 mouse, plasma | intraperitoneal, 40 mg/kg | 60 min
NCc1cc2c(cc1F)C(=O)N(C1CCC(=O)NC1=O)C2 (stereo not shown) | male CD-1 mouse, plasma | oral, 10 mg/kg | 48 min
COCC(=O)N1CCc2[nH]c3c(Cl)c(Cl)ccc3c2[C@@H]1C | C57BL/6 mouse, blood | oral, 20 mg/kg | 25 min
Cc1ccc(N(c2ccc(NC(=O)CN(C)c3ccccc3N3CCCC3=O)cc2)C(C)C)cc1 | male CD-1 mouse, plasma | oral, 20 mg/kg | 40.2 min
Cc1ccc2c(c1)C(=O)[C@]1(O)CCN(c3ccc4nc(C)ccc4c3)C1=N2.Cl | mouse, brain | subcutaneous, 5 mg/kg | ≤ 10 min
OCc1ccc(-c2nn(Cc3ccccc3)c3ccccc23)o1 | male CD-1 mouse, plasma | oral, 10 mg/kg | 15 min
CN(C)C(=O)c1cc2cnc(Nc3ccc(-c4ccc5c(=O)cc(N6CCOCC6)oc5c4)cc3)nc2n1C1CCCC1.Cl | BALB/c mouse, plasma | intravenous, 2 mg/kg | 6 min
OCc1nc2ccc(NCc3ccc(C(F)(F)F)cc3)cc2[nH]1 | male BALB/c mouse, plasma | intravenous, 1 mg/kg | 15 min
CCn1c(=O)c(-c2cc(NC(=O)Nc3ccccc3)c(F)cc2Br)cc2cnc(NC)cc21 | male mouse, plasma | oral, 15 mg/kg, single dose | 60 min
CC[C@H](C)[C@H](NC(=O)[C@H](CCC(=O)O)NC(=O)[C@H](CO)NC(=O)[C@@H](NC(=O)[C@@H](N)CO)C(C)C)C(=O)N[C@@H](CCC(N)=O)C(=O)N[C@@H](CC(C)C)C(=O)N[C@@H](CCSC)C(=O)N[C@@H](Cc1cnc[nH]1)C(=O)N[C@@H](CC(N)=O)C(=O)N[C@@H](CC(C)C)C(=O)NCC(=O)N[C@@H](CCCCN)C(=O)N[C@@H](Cc1cnc[nH]1)C(=O)N[C@@H](CC(C)C)C(=O)N[C@@H](CC(N)=O)C(=O)N[C@@H](CO)C(=O)N[C@@H](CCSC)C(=O)N[C@@H](CCC(=O)O)C(=O)N[C@@H](CCCNC(=N)N)C(=O)N[C@H](C(=O)N[C@@H](CCC(=O)O)C(=O)N[C@@H](Cc1c[nH]c2ccccc12)C(=O)N[C@@H](CC(C)C)C(=O)N[C@@H](CCCNC(=N)N)C(=O)N[C@@H](CCCCN)C(=O)N[C@@H](CCCCN)C(=O)N[C@@H](CC(C)C)C(=O)N[C@@H](CCC(N)=O)C(=O)N[C@@H](CC(=O)O)C(=O)N[C@H](C(=O)N[C@@H](Cc1cnc[nH]1)C(=O)N[C@@H](CC(N)=O)C(=O)N[C@@H](Cc1ccccc1)C(N)=O)C(C)C)C(C)C | female CD-1 mouse, serum | intravenous, 10 nmol/kg | 1.8 min
COC1=CC(c2ccc[nH]2)=N/C1=C\c1cc(Cc2ccc(OC(F)(F)F)cc2)c(C)[nH]1.Cl | male CD-1 mouse, plasma | oral, 40 mg/kg, single dose | 1440 min
NCc1ccc(-c2nn(Cc3ccncc3)c3ccccc23)o1 | male CD-1 mouse, plasma | oral, 10 mg/kg | 30 min
COc1ccc(C[C@H](NC(=O)[C@H](C)NC(=O)CN2CCOCC2)C(=O)N[C@@H](Cc2ccccc2)C(=O)C2(C)CO2)cc1 (stereo in doubt) | mouse, plasma | oral, 20 mg/kg, single dose | 18 min
COC1=CC(c2ccc[nH]2)=N/C1=C\c1[nH]c(Cc2ccc(OC(F)(F)F)cc2)cc1Cc1ccc(OC(F)(F)F)cc1 | male CD-1 mouse, liver | oral, 40 mg/kg, single dose | 240 min
NCc1ccc(-c2nn(Cc3ccccc3)c3ccccc23)o1 | male CD-1 mouse, plasma | intraperitoneal, 30 mg/kg | 30 min
Cc1ccc(OCC(=O)N[C@@H](Cc2c[nH]c3ccccc23)C(=O)OC(C)C)cc1 | male Sprague-Dawley mouse, plasma | intravenous, 10 mg/kg | 48 min
